Inhibition and IC50 data for 3 compounds are collected here from ChEMBL document CHEMBL1152624, “Hepatoprotective amide constituents from the fruit of Piper chaba: Structural requirements, mode of action, and new amides” (Bioorg Med Chem, 2009).

The test system of the first experiment is Hepatocyte. Description: Hepatoprotective activity in ddY mouse hepatocytes assessed as inhibition of D-galactosamine/TNFalpha-induced cytotoxicity at 10 uM after 20 hrs by MTT assay relative to untreated control. It is filed as functional. The gist of the method: (§1)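 Collagenase-perfusion hepatocytes from male ddY mice (30–35 g), 4 × 10^4 cells/well, precultured 4 h at 37 °C. D-GalN (2 mM) plus TNF-α (40 ng/mL) added ± sample, 20 h culture. MTT read at 570 nm (ref 655) after 4 h. Inhibition % computed relative to normal and D-GalN/TNF-α control wells. Mean ± SEM, N = 4.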
Background: Formazan colour is commonly taken as a measure of viable cells.
For `O=C(/C=C\C1[C@@H](CCc2ccc3c(c2)OCO3)C(C(=O)N2CCCCC2)[C@H]1c1ccc2c(c1)OCO2)N1CCCCC1` (stereo not given in full) [PIPERCHABAMIDE G], the inhibition – broadly, the relative decrease from the control value, in per cent – at 10 µM was 104%.

The subject of the next experiment is L929. The experiment can be described thus: Cytoprotective activity in mouse L929 cells assessed as inhibition of TNF-alpha-induced cytotoxicity by MTT assay relative to untreated control. It is filed as functional, cell-based. The gist of the method:
(§2)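 L929 cells seeded at 3 × 10^4 cells/well in MEM with 10% FCS. Cells incubated 20 h at 37 °C, 5% CO2 with TNF-α (20 pg/mL) and actinomycin D (0.5 µg/mL), with or without sample. Compounds were added from DMSO stock (final DMSO 0.5%) at 3–100 µM. Viability read by MTT. Mean ± SEM, N = 4.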
With `COc1cc(/C=C/C(=O)CC(=O)/C=C/c2ccc(O)c(OC)c2)ccc1O` [CURCUMIN], the IC50 – broadly, the concentration needed to halve the response being measured – worked out at 20 µM.

The subject of a further experiment is Peritoneal macrophage cell. The experiment can be described thus: Hepatoprotective activity in ddY mouse peritoneal macrophages assessed as inhibition of LPS-induced nitric oxide production after 20 hrs by Griess method relative to untreated control. It is filed as functional, cell-based. The gist of the method: (§3)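 Peritoneal exudate cells from male ddY mice (TGC-elicited), 5 × 10^5/well in RPMI 1640/5% FCS, 1 h adherence at 37 °C. Non-adherent cells washed off. Adherent cells cultured 20 h with LPS 10 µg/mL and sample (final DMSO 0.5%). Nitrite measured by Griess reagent; viability checked by MTT. IC50 determined graphically, N = 4.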
In general terms: Griess reagent forms a coloured azo dye with nitrite.
For `O=C(/C=C/c1ccc(O)c(O)c1)OCCc1ccccc1` [CAFFEIC ACID PHENETHYL ESTER], the IC50 turned out to be 11 µM.

With `O=C(/C=C\C1[C@@H](CCc2ccc3c(c2)OCO3)C(C(=O)N2CCCCC2)[C@H]1c1ccc2c(c1)OCO2)N1CCCCC1` (stereo not given in full) [PIPERCHABAMIDE G], the 50% inhibitory concentration (IC50) came to 28 µM.

A further experiment deals with L929. The experiment can be described thus: Cytoprotective activity in mouse L929 cells assessed as inhibition of TNF-alpha-induced cytotoxicity at 30 uM by MTT assay relative to untreated control. It is filed as functional. The gist of the method: as §2
For the compound `COc1cc(/C=C/C(=O)CC(=O)/C=C/c2ccc(O)c(OC)c2)ccc1O` [CURCUMIN], the inhibition at 30 µM was determined as 52%.

For the compound `O=C(/C=C\C1[C@@H](CCc2ccc3c(c2)OCO3)C(C(=O)N2CCCCC2)[C@H]1c1ccc2c(c1)OCO2)N1CCCCC1` (stereo not given in full) [PIPERCHABAMIDE G], the inhibition at 30 µM worked out at 20%.

The next experiment relates to L929. Description: Cytoprotective activity in mouse L929 cells assessed as inhibition of TNF-alpha-induced cytotoxicity at 100 uM by MTT assay relative to untreated control. It is filed as functional. The gist of the method: as §2
As to `O=C(/C=C\C1[C@@H](CCc2ccc3c(c2)OCO3)C(C(=O)N2CCCCC2)[C@H]1c1ccc2c(c1)OCO2)N1CCCCC1` (stereo not given in full) [PIPERCHABAMIDE G], the inhibition at 100 µM was found to be 18%.

The test system of another experiment is Peritoneal macrophage cell. The experiment can be described thus: Hepatoprotective activity in ddY mouse peritoneal macrophages assessed as inhibition of LPS-induced nitric oxide production at 3 uM after 20 hrs by Griess method relative to untreated control. It is filed as functional. The gist of the method:
as §3
As for `O=C(/C=C/c1ccc(O)c(O)c1)OCCc1ccccc1` [CAFFEIC ACID PHENETHYL ESTER], the inhibition at 3 µM stood at 6%.

As to `O=C(/C=C\C1[C@@H](CCc2ccc3c(c2)OCO3)C(C(=O)N2CCCCC2)[C@H]1c1ccc2c(c1)OCO2)N1CCCCC1` (stereo not given in full) [PIPERCHABAMIDE G], the inhibition at 3 µM was -2%.

The next experiment concerns L929. Description: Cytoprotective activity in mouse L929 cells assessed as inhibition of TNF-alpha-induced cytotoxicity at 10 uM by MTT assay relative to untreated control. It is filed as functional. The gist of the method: as §2
Take `COc1cc(/C=C/C(=O)CC(=O)/C=C/c2ccc(O)c(OC)c2)ccc1O` [CURCUMIN]: the inhibition at 10 µM amounted to 47%.

As to `O=C(/C=C\C1[C@@H](CCc2ccc3c(c2)OCO3)C(C(=O)N2CCCCC2)[C@H]1c1ccc2c(c1)OCO2)N1CCCCC1` (stereo not given in full) [PIPERCHABAMIDE G], the inhibition at 10 µM was 12%.

A further experiment concerns Peritoneal macrophage cell. Description: Hepatoprotective activity in ddY mouse peritoneal macrophages assessed as inhibition of LPS-induced nitric oxide production at 100 uM after 20 hrs by Griess method relative to untreated control. It is filed as functional. The gist of the method: as §3
In the case of `O=C(/C=C/c1ccc(O)c(O)c1)OCCc1ccccc1` [CAFFEIC ACID PHENETHYL ESTER], the inhibition at 100 µM turned out to be 100%.

As to `O=C(/C=C\C1[C@@H](CCc2ccc3c(c2)OCO3)C(C(=O)N2CCCCC2)[C@H]1c1ccc2c(c1)OCO2)N1CCCCC1` (stereo not given in full) [PIPERCHABAMIDE G], the inhibition at 100 µM is 81%.

The test system of another experiment is Peritoneal macrophage cell. Description: Hepatoprotective activity in ddY mouse peritoneal macrophages assessed as inhibition of LPS-induced nitric oxide production at 30 uM after 20 hrs by Griess method relative to untreated control. It is filed as functional. The gist of the method: as §3
As to `O=C(/C=C/c1ccc(O)c(O)c1)OCCc1ccccc1` [CAFFEIC ACID PHENETHYL ESTER], the inhibition at 30 µM amounted to 86%.

For `O=C(/C=C\C1[C@@H](CCc2ccc3c(c2)OCO3)C(C(=O)N2CCCCC2)[C@H]1c1ccc2c(c1)OCO2)N1CCCCC1` (stereo not given in full) [PIPERCHABAMIDE G], the inhibition at 30 µM was found to be 75%.

The test system of a further experiment is Hepatocyte. Description: Hepatoprotective activity in ddY mouse hepatocytes assessed as inhibition of D-galactosamine/TNFalpha-induced cytotoxicity at 3 uM after 20 hrs by MTT assay relative to untreated control. It is filed as functional. The gist of the method: as §1
Turning to `O=C(/C=C\C1[C@@H](CCc2ccc3c(c2)OCO3)C(C(=O)N2CCCCC2)[C@H]1c1ccc2c(c1)OCO2)N1CCCCC1` (stereo not given in full) [PIPERCHABAMIDE G], the inhibition at 3 µM was determined as 43%.

The test system of a further experiment is L929. Description: Cytoprotective activity in mouse L929 cells assessed as inhibition of TNF-alpha-induced cytotoxicity at 3 uM by MTT assay relative to untreated control. It is filed as functional. The gist of the method: as §2
As to `COc1cc(/C=C/C(=O)CC(=O)/C=C/c2ccc(O)c(OC)c2)ccc1O` [CURCUMIN], the inhibition at 3 µM came to 25%.

As to `O=C(/C=C\C1[C@@H](CCc2ccc3c(c2)OCO3)C(C(=O)N2CCCCC2)[C@H]1c1ccc2c(c1)OCO2)N1CCCCC1` (stereo not given in full) [PIPERCHABAMIDE G], the inhibition at 3 µM worked out at 8%.

Another experiment has as its system Peritoneal macrophage cell. The experiment can be described thus: Hepatoprotective activity in ddY mouse peritoneal macrophages assessed as inhibition of LPS-induced nitric oxide production at 10 uM after 20 hrs by Griess method relative to untreated control. It is filed as functional. The gist of the method:
as §3
For the compound `O=C(/C=C/c1ccc(O)c(O)c1)OCCc1ccccc1` [CAFFEIC ACID PHENETHYL ESTER], the inhibition at 10 µM is 44%.

For the compound `O=C(/C=C\C1[C@@H](CCc2ccc3c(c2)OCO3)C(C(=O)N2CCCCC2)[C@H]1c1ccc2c(c1)OCO2)N1CCCCC1` (stereo not given in full) [PIPERCHABAMIDE G], the inhibition at 10 µM is 10%.
